# RGS4 inh = RGS4 inhibitors, primary screen, cell-based, HEK293 M3R inducible RGS4, calcium flux. Regulator of G-protein signaling 4 (Homo sapiens), P49798. Fluo-4 calcium flux; active compounds read high; triggered by carbachol at its EC20. B-score at 10 µM. actives 0.45% (n = 310,000). AID 463165, 2010;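 active means B-score, a plate-corrected calcium signal, over three deviations above library mean, with baseline fluorescence within five deviations of library mean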;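 further: RGS4 expression induced by doxycycline in cells with stable M3 receptor; B-score is computed from the integrated fluorescence ratio over baseline after carbachol; higher B-score means a larger calcium signal and so more RGS4 inhibition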
# Target sequence (P49798 whole entry, looked up): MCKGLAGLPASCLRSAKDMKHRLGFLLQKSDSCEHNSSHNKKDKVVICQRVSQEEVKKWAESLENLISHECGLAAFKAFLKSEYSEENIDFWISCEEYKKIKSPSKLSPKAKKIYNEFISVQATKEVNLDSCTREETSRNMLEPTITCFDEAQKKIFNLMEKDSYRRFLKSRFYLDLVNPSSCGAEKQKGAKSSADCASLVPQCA
# MrgX1 antagonist = antagonists of human MrgX1 receptor, primary screen, HEK293 cells, Fluo-4 calcium flux; AID 588676, 2011; BAM8-22 antagonism; active compounds read low; actives 1.3% (n = 310,000); B-score at 10 µM;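 active means calcium-response B-score plate-corrected more than 3 library SD below zero, starting fluorescence within 5 deviations, no agonist response on first addition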;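 further: peak minus trough fluorescence over baseline after final BAM8-22 challenge near maximal dose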
# Target sequence (Q96LB2 whole entry, looked up): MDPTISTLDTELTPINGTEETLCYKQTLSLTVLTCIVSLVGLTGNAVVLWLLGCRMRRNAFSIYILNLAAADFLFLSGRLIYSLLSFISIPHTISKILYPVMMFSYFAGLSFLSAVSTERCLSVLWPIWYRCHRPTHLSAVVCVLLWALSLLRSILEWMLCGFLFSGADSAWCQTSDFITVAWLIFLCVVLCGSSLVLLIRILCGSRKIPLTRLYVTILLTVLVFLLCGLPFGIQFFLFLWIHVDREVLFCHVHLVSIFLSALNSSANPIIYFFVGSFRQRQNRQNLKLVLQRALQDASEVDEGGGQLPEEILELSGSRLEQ
# RGS4 pot = RGS4 potentiators or activators, primary screen, cell-based, HEK293 M3R inducible RGS4, calcium flux; carbachol calcium flux Fluo4; active compounds read low; B-score at 10 µM; actives 0.92% (n = 310,000); AID 463111, 2010;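 active means B-score of the integrated calcium signal more than 4 SD below the library mean, with starting fluorescence not abnormally high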;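 further: negative B-score means reduced calcium response which marks RGS4 activation or potentiation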
#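 Assay system: HEK293 FlpIn-TREx cells, stable M3R, doxycycline-inducible RGS4 / Probe or stimulus: carbachol, ECmax concentration / Times: overnight RGS4 induction, 30 min dye load 37 °C, 20 min compound RT / Signal: kinetic calcium fluorescence imaging with Fluo4-AM dye, 2 µM / Measure: Agonist-evoked peak-minus-minimum fluorescence over baseline, integrated ratio, B score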
# MrgX1 PAM = positive allosteric modulators of MrgX1, primary screen, HEK293 cells, Fluo-4 calcium flux. Mas-related G-protein coupled receptor member X1 (Homo sapiens), Q96LB2. FDSS; active compounds read high. B-score at 10 µM. actives 0.63% (n = 310,000). AID 588675, 2011;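 active means plate-corrected calcium response at least 3 library SD above typical, normal starting fluorescence, not activating the receptor alone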;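 further: compound read alongside a low EC10 to EC30 dose of BAM8-22 agonist; peak minus trough fluorescence over baseline measured at the second addition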
# MrgX1 agonist = agonists of human MrgX1 receptor, primary screen, HEK293 cells, Fluo-4 calcium flux; Mas-related G-protein coupled receptor member X1 (Homo sapiens), Q96LB2; Fluo-4 calcium fluorescence, agonist mode; active compounds read high; B-score at 10 µM; actives 0.44% (n = 310,000);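 active means calcium response B-score plate-corrected fluorescence ratio at least 3 library SD, with starting fluorescence B-score inside 5 SD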
#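 Material – MrgX1-expressing HEK293 cells · Input – 15,000 cells seeded per well · Dosing – compound as first of three additions · Times – overnight seeding, then 1 h dark dye loading · Measured by – kinetic Fluo-4 NW fluorescence of intracellular calcium · Read-out – B-scored fluorescence response ratio · Benchmarks – positive and negative control wells on each plate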
# MrgX1 allo conf = MrgX1 positive allosteric modulators, duplicate retest, confirmation, HEK293 cells, Fluo-4 calcium flux; shares compounds with MrgX1 PAM; Fluo-4 calcium fluorescence, FDSS; activation (ratio percentage), % at 10 µM; actives 13% (n = 1,200); AID 602413, 2012;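 active means ratio at least 3 SD above the weak peptide control, stable starting fluorescence, no direct agonism earlier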;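 further: compound followed by low BAM8-22 agonist challenge near EC20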
# MrgX1 antag conf = MrgX1 receptor antagonists, duplicate retest, confirmation, HEK293 cells, Fluo-4 calcium flux. shares compounds with MrgX1 antagonist. BAM8-22 calcium flux; active compounds read low. remaining BAM8-22 calcium response % of control (active compounds read low), % at 10 µM. actives 19% (n = 2,300). AID 602420, 2012;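 active means remaining agonist calcium response no higher than 100% minus 3 SD of agonist-only control wells, with starting fluorescence near control levels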;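 further: agonist BAM8-22 given at a near maximal EC90 to ECmax level; peak minus minimum fluorescence divided by baseline after agonist addition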
# HEK293 Ca flux = nonspecific calcium signal in parental HEK293, confirmation, counter-screen for MrgX1 antagonist project, parental HEK293 cells, Fluo-4 calcium flux | shares compounds with MrgX1 antagonist | Fluo-4 calcium fluorescence, FDSS | actives 2% (n = 4,000) | fluorescence ratio F(max-min)/F0 at 10 µM;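 active means duplicate-averaged calcium fluorescence ratio at least three times the standard deviation of buffer wells, a nonspecific response in parental cells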
# HEK293 Ca counter = calcium response in parental HEK293 cells, primary screen, counter-screen for MrgX1 allosteric activator project, cell-based, Fluo-4 calcium flux, duplicate; shares compounds with MrgX1 antagonist; fluorescence ratio F(max-min)/F0 at 10 µM; actives 0.4% (n = 4,000); Fluo-4 fluorescence ratio; active compounds read high;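 active means calcium fluorescence ratio, averaged over duplicates, at least 3 SD of the buffer-well ratio, meaning a nonspecific response in receptor-free cells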;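 further: untransfected parental HEK293 lacking MrgX1 used as counterscreen for MrgX1 allosteric activators; fluorescence change taken during the second addition on a kinetic imager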
# HEK293 Ca cntr2 = calcium response in parental HEK293 cells, primary screen, counter-screen for MrgX1 agonist project, cell-based, Fluo-4 calcium flux, duplicate, agonist mode | fluorescence ratio F(max-min)/F0 at 10 µM | actives 8.7% (n = 4,000) | AID 624115, 2012 | shares compounds with MrgX1 antagonist | Fluo-4 calcium fluorescence (FDSS); active compounds read high;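 active means calcium fluorescence ratio at least three times the spread of buffer wells, meaning a non-specific response in parental cells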
# Hits are given with their value; 0 = inactive; - = not tested or not shown. Hits are enriched below; roughly 3.5% of the tested compounds scored in any of these assays.
SMILES,RGS4 inh,MrgX1 antagonist,RGS4 pot,MrgX1 PAM,MrgX1 agonist,MrgX1 antag conf,HEK293 Ca flux,HEK293 Ca counter,HEK293 Ca cntr2,others
CC(C)(C)OC(=O)N1CCN(C(=O)Nc2ccc3c(c2)OCCO3)CC1,0,0,0,0,0,-,-,-,-,
Cc1cc(N=Nc2ccccc2C(=O)O)c(C)c(C)c1O,0,-6.9,0,0,0,0,0,0,0,
COc1ccc2nc(NC(=S)N(C)C)sc2c1,0,0,0,12,0,-,0,0,0,MrgX1 allo conf=0
CCCn1c(=O)c(C(=O)NCCCc2ccccc2)c(O)c2ccccc21,0,0,0,6.8,0,-,0,0,0,MrgX1 allo conf=0
COc1ccc(S(=O)(=O)Nc2cccc(C)n2)c2ccccc12,0,0,0,0,0,-,-,-,-,
O=C1c2ccccc2C(=O)N1CCc1c[nH]c2ccc(O)cc12,0,0,0,0,0,-,-,-,-,
CCc1ccc(C(N)=S)cc1,0,0,0,8.95,0,-,0,0,0,MrgX1 allo conf=0
CC1(C)CC(=O)c2cnc(N3CCc4ccccc43)nc2C1,0,0,0,0,0,-,-,-,-,
O=C(CSC1=NS(=O)(=O)c2cc(F)ccc2N1)NCc1ccccc1,0,0,0,0,0,-,-,-,-,
COc1cc(/C=C2\SC(=S)N(NS(=O)(=O)c3ccccc3)C2=O)cc(OC)c1OC,0,0,0,0,0,-,-,-,-,
O=c1oc2cc(O)ccc2cc1-c1nc2c(s1)CCc1ccccc1-2,-,0,-,0,0,-,-,-,-,
O=C(CSc1n[nH]c(=O)n1C1CC1)Nc1cc(Cl)ccc1Oc1ccccc1,0,-8.4,0,0,0,0,0,0,0,
CC1CCCN(S(=O)(=O)c2ccc3c(c2)c(=O)nc2ccccn23)C1 (centres undefined),0,0,0,0,0,-,-,-,-,
O=C(Nc1ccc2c(c1)C(=O)NC2=O)c1cccc(C(F)(F)F)c1,0,0,0,0,0,-,-,-,-,
CCc1nc(N2CCN(S(C)(=O)=O)CC2)c2c3c(sc2n1)CCCC3,0,0,0,7.3,0,-,0,0,0,MrgX1 allo conf=0
CCOC(=O)c1ccccc1NC(=O)c1ccccc1N(C)S(C)(=O)=O,0,0,0,7.24,0,-,0,0,0,MrgX1 allo conf=9.4%
COc1ccc(-c2csc(NC(=O)CCCc3nc4ccccc4c(=O)[nH]3)n2)cc1OC,0,0,-7.4,11,0,-,0,0,0,MrgX1 allo conf=0
CCC(CC)COC(=O)C1=C(C)NC(=O)NC1c1ccccc1Br (centres undefined),0,0,0,0,0,-,-,-,-,
CCN(CC(=O)Nc1ccc(Br)cc1)C(=O)Cc1cccc(F)c1,0,0,0,0,0,-,-,-,-,
Cc1ccc2[nH]c(C(=O)N3CCCCC3)cc2c1,0,0,0,17,0,-,0,0,0,MrgX1 allo conf=0
CN(C)C1=NC[C@H](Cc2ccccc2)N1CC1CCCCCC1,-,0,-,0,0,-,-,-,-,
CC(NS(=O)(=O)c1ccc(OCC(=O)Nc2cccc([N+](=O)[O-])c2)cc1)c1ccccc1 (centres undefined),-,0,-,0,0,-,-,-,-,
CCOC(=O)C1C(=O)NC(c2ccccc2)=NC1c1ccc(OC)cc1 (centres undefined),0,0,0,12,0,-,0,0,0,MrgX1 allo conf=0
O=C(Nc1ncc2c(n1)-c1ccccc1CC2)c1ccc(Cl)cc1,0,-5.2,0,0,0,0,0,0,0,
O=S(=O)(c1ccccc1)N(CC(O)COc1ccccc1)c1ccccc1 (centres undefined),0,0,0,7.8,0,-,0,0,0,MrgX1 allo conf=0
SMILES,RGS4 inh,MrgX1 antagonist,RGS4 pot,MrgX1 PAM,MrgX1 agonist,MrgX1 antag conf,HEK293 Ca flux,HEK293 Ca counter,HEK293 Ca cntr2,others
Cc1ccc(S(=O)(=O)ON2C(=O)c3ccccc3C2=O)c(C)c1,-,0,-,36,0,-,0,0,0,MrgX1 allo conf=0
CC(=O)CCc1oc2ccc(C)cc2c1-c1ccc(C)o1,0,0,0,0,0,-,-,-,-,
O=C(Nc1ccc(Cl)cc1)c1ccc2c(=O)n3c(nc2c1)CCCCC3,0,0,0,0,0,-,-,-,-,
Clc1cccc(CSc2ncn(-c3ccccc3)n2)c1,0,0,0,0,0,-,-,-,-,
CCc1ccc(C(=O)COC(=O)C(CCSC)NC(=O)c2ccccc2)cc1 (centres undefined),0,0,0,0,0,-,-,-,-,
c1ccc2nc(-c3nccs3)ccc2c1,0,0,0,6.5,0,-,0,0,0,MrgX1 allo conf=0
COc1ccccc1NC(=O)c1ccc2c(c1)nnn2C,0,0,0,0,0,-,-,-,-,
CCCCc1cc(=O)oc2cc(C)cc(OCC(=O)NCC3CCC(C(=O)O)CC3)c12 (centres undefined),0,0,0,0,0,-,-,-,-,
Nc1ccc(Cl)cc1C(=O)OCC(=O)NC1CCS(=O)(=O)C1 (centres undefined),0,0,0,16,0,-,0,0,0,MrgX1 allo conf=0
CCOc1ncccc1C(=O)NCc1ccc(C)cc1,0,0,0,7.17,0,-,0,0,0,MrgX1 allo conf=0
CCCCCCCc1n[nH]c(=S)n1Cc1ccccc1,0,0,0,0,0,-,-,-,-,
CCN(CC)c1ccc(C(=O)O)cc1,0,-5.7,0,0,0,0,0,0,0,
Nc1ncnc2nc(SCC(=O)N3CCN(c4ccccc4)CC3)[nH]c12,0,-4.71,0,0,0,0,0,0,0,
COc1ccc(N2CCN(c3ncnc4scc(-c5ccc(F)cc5)c34)CC2)cc1,0,0,0,0,0,-,-,-,-,

# From PubChem
